Experiment [1] relates to HepG2. Description: Cytotoxicity against human HepG2 cells assessed as cell viability at 25 uM after 24 hrs by MTS assay. The class given is functional. Particulars: HepG2, 24 h, read-out: Activity.
Experiment [2] concerns the target T1, DNA topoisomerase 1 (Homo sapiens) (UniProt P11387).
T1 sequence (whole entry): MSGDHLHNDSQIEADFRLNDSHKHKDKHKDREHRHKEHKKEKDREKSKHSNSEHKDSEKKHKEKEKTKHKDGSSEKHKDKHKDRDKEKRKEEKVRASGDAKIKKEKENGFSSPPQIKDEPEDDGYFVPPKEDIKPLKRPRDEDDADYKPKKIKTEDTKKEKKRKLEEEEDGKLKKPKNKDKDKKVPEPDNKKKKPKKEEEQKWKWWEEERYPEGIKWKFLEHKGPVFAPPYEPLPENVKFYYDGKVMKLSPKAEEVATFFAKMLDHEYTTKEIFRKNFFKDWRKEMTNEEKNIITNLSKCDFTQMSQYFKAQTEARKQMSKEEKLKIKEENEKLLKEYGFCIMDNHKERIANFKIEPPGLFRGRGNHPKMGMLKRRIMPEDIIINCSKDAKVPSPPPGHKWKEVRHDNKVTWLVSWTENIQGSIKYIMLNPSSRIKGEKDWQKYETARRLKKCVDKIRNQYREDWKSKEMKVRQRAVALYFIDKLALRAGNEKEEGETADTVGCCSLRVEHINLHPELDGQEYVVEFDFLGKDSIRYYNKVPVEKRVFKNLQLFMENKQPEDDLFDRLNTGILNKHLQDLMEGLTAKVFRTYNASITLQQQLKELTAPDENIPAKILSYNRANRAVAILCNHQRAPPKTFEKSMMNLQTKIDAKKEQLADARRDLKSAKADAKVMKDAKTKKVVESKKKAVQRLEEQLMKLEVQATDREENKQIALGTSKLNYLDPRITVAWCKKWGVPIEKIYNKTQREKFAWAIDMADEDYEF
Description: Inhibition of human recombinant DNA topoisomerase 1-mediated DNA cleavage assessed as decrease in relaxation of supercoiled plasmid substrate DNA at 100 uM after 30 mins by agarose gel electrophoresis.

In experiment [3] the target is DNA topoisomerase 2-alpha (Homo sapiens) (UniProt P11388). Nature of the experiment: Inhibition of human recombinant DNA topoisomerase 2alpha-mediated DNA cleavage assessed as decrease in relaxation of supercoiled plasmid substrate DNA at 100 uM after 30 mins by agarose gel electrophoresis.
DNA topoisomerase 2-alpha (Homo sapiens), sequence (P11388 whole entry): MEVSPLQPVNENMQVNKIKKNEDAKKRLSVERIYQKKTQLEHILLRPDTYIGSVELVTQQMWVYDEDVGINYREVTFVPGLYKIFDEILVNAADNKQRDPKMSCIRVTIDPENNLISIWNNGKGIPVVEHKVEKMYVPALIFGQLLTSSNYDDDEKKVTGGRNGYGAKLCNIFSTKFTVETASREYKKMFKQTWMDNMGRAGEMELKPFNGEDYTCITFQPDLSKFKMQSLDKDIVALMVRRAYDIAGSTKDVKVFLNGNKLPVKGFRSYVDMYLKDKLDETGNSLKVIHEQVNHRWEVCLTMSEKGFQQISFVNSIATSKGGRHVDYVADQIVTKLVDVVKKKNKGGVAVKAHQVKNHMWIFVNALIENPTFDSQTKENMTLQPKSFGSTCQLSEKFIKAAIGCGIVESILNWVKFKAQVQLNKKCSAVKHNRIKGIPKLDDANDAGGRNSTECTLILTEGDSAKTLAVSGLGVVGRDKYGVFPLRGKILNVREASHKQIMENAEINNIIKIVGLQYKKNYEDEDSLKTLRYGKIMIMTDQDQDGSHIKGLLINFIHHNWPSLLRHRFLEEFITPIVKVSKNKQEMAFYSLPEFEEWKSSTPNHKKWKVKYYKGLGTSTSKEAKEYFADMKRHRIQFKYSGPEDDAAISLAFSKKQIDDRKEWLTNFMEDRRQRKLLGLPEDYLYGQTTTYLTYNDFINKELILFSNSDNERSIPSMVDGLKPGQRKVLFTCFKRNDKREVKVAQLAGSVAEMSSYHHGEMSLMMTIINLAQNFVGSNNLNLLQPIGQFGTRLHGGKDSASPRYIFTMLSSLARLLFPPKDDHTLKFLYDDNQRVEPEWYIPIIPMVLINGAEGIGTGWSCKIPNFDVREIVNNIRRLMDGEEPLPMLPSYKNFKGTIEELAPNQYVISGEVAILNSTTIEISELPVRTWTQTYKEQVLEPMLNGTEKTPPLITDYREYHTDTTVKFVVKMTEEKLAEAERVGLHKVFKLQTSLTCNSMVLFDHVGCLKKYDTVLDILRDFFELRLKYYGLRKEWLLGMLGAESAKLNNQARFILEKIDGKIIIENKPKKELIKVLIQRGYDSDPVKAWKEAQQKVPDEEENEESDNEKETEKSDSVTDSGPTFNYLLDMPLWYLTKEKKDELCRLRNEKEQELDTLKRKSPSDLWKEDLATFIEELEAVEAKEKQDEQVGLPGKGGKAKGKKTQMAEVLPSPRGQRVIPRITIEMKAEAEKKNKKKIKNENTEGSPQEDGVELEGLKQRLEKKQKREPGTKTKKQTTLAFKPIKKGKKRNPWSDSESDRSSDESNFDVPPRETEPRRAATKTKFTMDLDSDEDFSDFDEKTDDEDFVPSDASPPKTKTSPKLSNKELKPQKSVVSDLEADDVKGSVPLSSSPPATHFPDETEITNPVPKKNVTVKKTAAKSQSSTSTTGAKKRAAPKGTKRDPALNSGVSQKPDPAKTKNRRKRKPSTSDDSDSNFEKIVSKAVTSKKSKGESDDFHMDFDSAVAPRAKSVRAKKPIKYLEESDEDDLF
The target is the same in experiment [4]. Description: Inhibition of human recombinant DNA topoisomerase 2alpha-mediated DNA cleavage assessed as decrease in relaxation of supercoiled plasmid substrate DNA at 20 uM after 30 mins by agarose gel electrophoresis.
Experiment [5] concerns MCF7. Description: Cytotoxicity against human MCF7 cells after 72 hrs by MTS assay. To be noted: MCF7, 72 h.
Experiment [6] concerns HT-29. Nature of the experiment: Cytotoxicity against human HT-29 cells after 72 hrs by MTS assay. To be noted: HT-29, 72 h.
Experiment [7] concerns HepG2. Description: Cytotoxicity against human HepG2 cells after 72 hrs by MTS assay. Particulars: HepG2, 72 h.
For experiment [8], the system named is Nucleic Acid. Description: Binding affinity to DNA by ethidium bromide staining-based FID assay. Also noted: concentration or dose not given beside the values.
Experiment [9] deals with MCF7. Description: Cytotoxicity against human MCF7 cells at 25 uM after 72 hrs by MTS assay.
Experiment [10] has as its system HepG2. Nature of the experiment: Cytotoxicity against human HepG2 cells at 25 uM after 72 hrs by MTS assay.
Experiment [11] concerns MCF7. Description: Cytotoxicity against human MCF7 cells assessed as cell viability at 25 uM after 72 hrs by MTS assay. To be noted: MCF7, 72 h.
Experiment [12] has as its system HT-29. Description: Cytotoxicity against human HT-29 cells assessed as cell viability at 25 uM after 72 hrs by MTS assay. To be noted: HT-29, 72 h.
For experiment [13], the target named is DNA topoisomerase 2-alpha (Homo sapiens) (UniProt P11388). Description: Induction of poisoning activity in human recombinant DNA topoisomerase 2alpha assessed as enhancement of in relaxation of supercoiled plasmid substrate DNA at 100 uM after 30 mins by agarose gel electrophoresis. In short, it runs like this:
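For topo IIα cleavage, 0.25 µg supercoiled pRYG was incubated with 4 units of human topoisomerase IIα (p170) in Tris buffer with 2 mM ATP and 10 mM MgCl2 for 30 min at 37 °C. Workup was SDS stop, proteinase K, extraction and agarose electrophoresis. Poisoning was judged by appearance of a linear DNA band.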

The target in experiment [14] is T1, DNA topoisomerase 1 (Homo sapiens). Description: Induction of poisoning activity in human recombinant DNA topoisomerase 1 assessed as enhancement of in relaxation of supercoiled plasmid substrate DNA at 100 uM after 30 mins by agarose gel electrophoresis. The essentials:
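In the topo I cleavage (poison) assay, the relaxation format was used with 6 units of enzyme for 30 min at 37 °C. Reactions were stopped with SDS, digested with proteinase K and CIA-extracted. DNA was run on 1% agarose with and without ethidium bromide. Poisoning was scored by the presence of the nicked open-circular band, referenced to camptothecin.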

In experiment [15] the test system is MCF7. Nature of the experiment: Cytotoxicity against human MCF7 cells assessed as cell viability at 100 uM after 72 hrs by MTS assay. Particulars: MCF7, 72 h.
The subject of experiment [16] is HT-29. Description: Cytotoxicity against human HT-29 cells assessed as cell viability at 100 uM after 72 hrs by MTS assay. Particulars: HT-29, 72 h.
The subject of experiment [17] is HepG2. Nature of the experiment: Cytotoxicity against human HepG2 cells assessed as cell viability at 100 uM after 72 hrs by MTS assay. Particulars: HepG2, 72 h.
Experiment [18] can be described thus: Cytotoxicity against human CRL7761 cells after 3 days by MTS assay. Particulars: 72 h. In kind it is cell-based. The essentials: (§1)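 Non-tumour cells were CRL-7761 human skin, Vero monkey kidney (DMEM high glucose, 5% FBS, 10 mM HEPES) and NIH/3T3 mouse (DMEM, 10% calf serum). Cells were seeded, left 24 h, then switched to serum-free DMEM-F12 with albumin, transferrin and insulin, with or without compound. Exposure was 3 days at 37 °C.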

For experiment [19], the system named is Vero. Description: Cytotoxicity against african green monkey Vero cells after 3 days by MTS assay. In kind it is cell-based. Particulars: Chlorocebus sabaeus, 72 h. In short, it runs like this:
as §1

The nature of experiment [20]: Cytotoxicity against mouse NIH/3T3 cells after 3 days by MTS assay. The class given is cell-based. Particulars: NIH3T3, 72 h. The essentials: as §1
Experiment [21] addresses DNA topoisomerase 2-alpha (Homo sapiens) (UniProt P11388). Nature of the experiment: Inhibition of human recombinant DNA topoisomerase 2alpha-mediated DNA cleavage assessed as decrease in relaxation of supercoiled plasmid substrate DNA at 40 uM after 30 mins by agarose gel electrophoresis.
Experiment [22] deals with HT-29. Description: Cytotoxicity against human HT-29 cells at 25 uM after 72 hrs by MTS assay.
Experiment [23] has as its target T1, DNA topoisomerase 1 (Homo sapiens). Nature of the experiment: Inhibition of human recombinant DNA topoisomerase 1-mediated DNA cleavage assessed as decrease in relaxation of supercoiled plasmid substrate DNA at 40 uM after 30 mins by agarose gel electrophoresis.

pIC50: −log10 of the molar value. Active and inactive are the calls of the source. No cut-off for these calls is given here.

As for `C[C@@H]1O[C@@H](OCC#Cc2c(-c3ccccc3)[nH]c3ccccc23)C[C@H](N)[C@H]1O`, the viability at 25 µM in experiment [1] is below 1%; in experiment [11], 2%; in experiment [12], 7%. Besides, the inhibition is 8.2% in [2] and 55.5% in experiment [3]. Further, in experiment [4], the inhibition result was “inactive”. The results for the pIC50 in experiment [5], in experiment [6] and in experiment [7] were 4.76, 4.71 and 4.79, respectively. Also, the Activity in [8] worked out at 76.5%; in experiment [9], 100%; in experiment [10] it was 100%.
For the compound `Ic1c(-c2ccccc2)sc2ccccc12`, the result in experiment [13] and in experiment [14] was inactive. The figures for the viability at 100 µM in experiment [15], in [16] and in experiment [17] were 111%, 89% and 87%, respectively.
As to `Cc1ccc(S(=O)(=O)n2c(-c3ccccc3)c(C#CCO[C@H]3CC[C@H](N)[C@H](C)O3)c3ccccc32)cc1`, the viability at 25 µM in experiment [1], in experiment [11] and in [12] was below 1% throughout. In addition, the pIC50 was 4.76 in [18]; 5.00 in [19]; 5.31 in experiment [20]; 5.29 in experiment [5]; 5.27 in experiment [6]; 5.02 in [7]. Besides, the results for the inhibition in experiment [2] and in experiment [3] were 43.2% and 86.2%, respectively. In experiment [21], the inhibition result is “Active”. Also, in [4], the inhibition entry is “inactive”. Besides, the outcome in [13] and in [14] was inactive. Besides, the Activity in experiment [8] amounted to 38.6%; in [9], 100%; in [22], 100%; in experiment [10], 100%.
Turning to `C[C@@H]1O[C@@H](OCC#Cc2c(-c3ccccc3)oc3ccccc23)C[C@H](N)[C@@H]1O`, the viability at 25 µM in [1], in [11] and in [12] was below 1% throughout. Further, the pIC50 in experiment [18] is 4.78; in [19], 5.24; in experiment [20], 5.32; in [5], 5.18; in [6] it was 5.28; in experiment [7], 5.49. Besides, the values for the inhibition in experiment [2] and in experiment [3] were 77.8% and 6.5%, respectively. The inhibition result in experiment [23] and in experiment [4] was “inactive” in each case. Besides, the result in experiment [13] and in experiment [14] was inactive. Besides, the Activity amounted to 62% in [8], 100% in [9], 100% in [22] and 100% in [10].
`Cc1ccc(S(=O)(=O)n2c(-c3ccccc3)c(C#CCO[C@H]3C[C@H](N)[C@@H](O)[C@H](C)O3)c3ccccc32)cc1`: the viability at 25 µM in experiment [1], in [11] and in experiment [12] was below 1% throughout. The pIC50 was 4.61 in [18]; 4.94 in experiment [19]; 5.24 in [20]; 5.33 in experiment [5]; 5.14 in experiment [6]; 5.11 in experiment [7]. Also, the inhibition amounted to 92.8% in experiment [2] and 103% in experiment [3]. The inhibition entry in [23] and in experiment [4] was “inactive” each time. Further, the inhibition result in experiment [21] is “Active”. In addition, the result in [13] and in experiment [14] was inactive. The Activity came to 49.7% in experiment [8], 100% in experiment [9], 100% in experiment [22] and 100% in [10].
For `CC[C@@]1(O)C(=O)OCc2c1cc1n(c2=O)Cc2cc3ccccc3nc2-1`, the outcome in experiment [13] and in experiment [14] was inactive.
For the compound `C[C@@H]1O[C@@H](OCC#Cc2c(-c3ccccc3)[nH]c3ccccc23)CC[C@@H]1N`, the viability at 25 µM in [1], in experiment [11] and in experiment [12] was below 1% throughout. Besides, the pIC50 was 4.62 in experiment [18]; 4.69 in [19]; 4.83 in [20]; 4.97 in [5]; 5.04 in [6]; 4.94 in [7]. For the same compound, the figures for the inhibition in experiment [2] and in [3] were 4% and 39.5%, respectively. Further, the Activity in experiment [8] is 78.4%; in experiment [9], 100%; in experiment [22], 100%; in [10], 100%.
On to `C[C@@H]1O[C@@H](OCC#Cc2c(-c3ccccc3)oc3ccccc23)C[C@H](N)[C@H]1O`, for which the viability at 25 µM in [1], in experiment [11] and in [12] was below 1% in each case. Besides, the pIC50 in [18] was below 4.60; in experiment [19], 4.97; in experiment [20], 5.19; in experiment [5], 5.27; in experiment [6] it was 5.19; in experiment [7] it was 5.11. The inhibition in experiment [2] worked out at 25.5%; in experiment [3], 5.5%. Also, the Activity in [8] came to 50.5%; in [9], 100%; in experiment [22] it was 100%; in experiment [10] it was 100%.

(Values after ChEMBL document CHEMBL1641417, “Cytotoxicity and topoisomerase I/II inhibition of glycosylated 2-phenyl-indoles, 2-phenyl-benzo[b]thiophenes and 2-phenyl-benzo[b]furans” (Bioorg Med Chem, 2011).)
